# Measured values from ChEMBL document CHEMBL1137337, “Design, synthesis, and biological evaluation of new cyclic melanotropin peptide analogues selective for the human melanocortin-4 receptor” (J Med Chem, 2006).
# Calls of active or inactive are those of the source. No cut-off for these calls is given here.
# Biological target: T1, Melanocyte-stimulating hormone receptor (Homo sapiens, UniProt Q01726)
# Assay: Displacement of [125I]NDP-alphaMSH from human MC1 receptor expressed in HEK293 cells
# Format: cell-based
# In short: (§1)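 Whole-cell competition used transfected HEK293 cells seeded 48 h ahead at 100 000 cells/well. Binding buffer was MEM with 25 mM HEPES pH 7.4, 0.2% BSA, 1 mM 1,10-phenanthroline, leupeptin and bacitracin. Radioactivity was gamma-counted, and IC50 was obtained by nonlinear least-squares fit.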
SMILES,IC50,Activity
CC(=O)N[C@H]1CSSC[C@H](C(=O)N[C@@H](Cc2c[nH]c3ccccc23)C(N)=O)N(CCCCN=C(N)N)C(=O)[C@@H](Cc2ccccc2)NC(=O)[C@H](Cc2c[nH]cn2)NC1=O,1 µM,
CC(=O)N[C@H]1CSSC[C@@H](C(=O)N(CCCCN=C(N)N)[C@@H](Cc2c[nH]c3ccccc23)C(N)=O)NC(=O)[C@@H](Cc2ccccc2)NC(=O)[C@H](Cc2cnc[nH]2)NC1=O,> 1 µM,
CC(=O)N[C@H]1CSSC[C@@H](C(=O)N(CCCCN=C(N)N)[C@H](Cc2c[nH]c3ccccc23)C(N)=O)NC(=O)[C@@H](Cc2ccccc2)NC(=O)[C@H](Cc2c[nH]cn2)NC1=O,,inactive

# Biological target: T2, Melanocortin receptor 3 (Homo sapiens, UniProt P41968)
# Assay: Displacement of [125I]NDP-alphaMSH from human MC3 receptor expressed in HEK293 cells
# Format: cell-based
# In short: as §1
# T2 sequence (P41968 whole entry): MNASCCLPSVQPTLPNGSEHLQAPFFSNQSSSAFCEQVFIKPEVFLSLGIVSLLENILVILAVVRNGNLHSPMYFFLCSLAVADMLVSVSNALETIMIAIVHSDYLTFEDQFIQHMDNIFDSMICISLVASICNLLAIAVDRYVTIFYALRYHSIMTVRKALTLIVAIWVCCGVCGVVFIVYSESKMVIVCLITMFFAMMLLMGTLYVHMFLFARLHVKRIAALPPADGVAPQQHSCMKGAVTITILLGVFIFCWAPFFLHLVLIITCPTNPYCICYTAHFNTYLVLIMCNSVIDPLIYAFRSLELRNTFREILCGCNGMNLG
SMILES,Activity,IC50
CC(=O)N[C@H]1CSSC[C@H](C(=O)N[C@@H](Cc2c[nH]c3ccccc23)C(N)=O)N(CCCCN=C(N)N)C(=O)[C@@H](Cc2ccccc2)NC(=O)[C@H](Cc2c[nH]cn2)NC1=O,inactive,
CC(=O)N[C@H]1CSSC[C@@H](C(=O)N(CCCCN=C(N)N)[C@@H](Cc2c[nH]c3ccccc23)C(N)=O)NC(=O)[C@@H](Cc2ccccc2)NC(=O)[C@H](Cc2cnc[nH]2)NC1=O,,> 1 µM

# Biological target: T3, Melanocortin receptor 4 (Homo sapiens, UniProt P32245)
# Assay: Displacement of [125I]NDP-alphaMSH from human MC4 receptor expressed in HEK293 cells
# Format: cell-based
# In short: as §1
# T3 sequence (P32245 whole entry): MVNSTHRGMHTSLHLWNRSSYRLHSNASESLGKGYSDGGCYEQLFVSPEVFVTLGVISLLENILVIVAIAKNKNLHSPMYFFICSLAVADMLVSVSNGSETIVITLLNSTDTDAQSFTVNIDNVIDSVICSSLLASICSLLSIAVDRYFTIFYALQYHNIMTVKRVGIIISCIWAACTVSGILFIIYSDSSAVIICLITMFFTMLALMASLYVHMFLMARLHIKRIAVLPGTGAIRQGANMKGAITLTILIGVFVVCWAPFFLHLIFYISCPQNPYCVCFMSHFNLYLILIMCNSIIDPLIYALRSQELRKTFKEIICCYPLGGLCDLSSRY
SMILES,Activity,IC50
CC(=O)N[C@H]1CSSC[C@H](C(=O)N[C@@H](Cc2c[nH]c3ccccc23)C(N)=O)N(CCCCN=C(N)N)C(=O)[C@@H](Cc2ccccc2)NC(=O)[C@H](Cc2c[nH]cn2)NC1=O,inactive,
CC(=O)N[C@H]1CSSC[C@@H](C(=O)N(CCCCN=C(N)N)[C@@H](Cc2c[nH]c3ccccc23)C(N)=O)NC(=O)[C@@H](Cc2ccccc2)NC(=O)[C@H](Cc2cnc[nH]2)NC1=O,,0.0041 µM

# Biological target: T4, Melanocortin receptor 5 (Homo sapiens, UniProt P33032)
# Assay: Displacement of [125I]NDP-alphaMSH from human MC5 receptor expressed in HEK293 cells
# Format: cell-based
# In short: as §1
# T4 sequence (P33032 whole entry): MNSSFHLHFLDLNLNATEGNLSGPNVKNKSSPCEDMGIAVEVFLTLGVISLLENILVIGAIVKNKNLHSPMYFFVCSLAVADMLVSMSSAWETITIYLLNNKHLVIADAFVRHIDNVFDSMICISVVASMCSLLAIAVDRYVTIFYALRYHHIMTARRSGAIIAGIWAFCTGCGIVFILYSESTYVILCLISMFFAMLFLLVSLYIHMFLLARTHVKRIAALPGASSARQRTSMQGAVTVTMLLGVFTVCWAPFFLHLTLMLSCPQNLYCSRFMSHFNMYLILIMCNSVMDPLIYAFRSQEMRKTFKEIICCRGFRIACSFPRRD
row,SMILES,Activity
1,CC(=O)N[C@H]1CSSC[C@H](C(=O)N[C@@H](Cc2c[nH]c3ccccc23)C(N)=O)N(CCCCN=C(N)N)C(=O)[C@@H](Cc2ccccc2)NC(=O)[C@H](Cc2c[nH]cn2)NC1=O,inactive
2,CC(=O)N[C@H]1CSSC[C@@H](C(=O)N(CCCCN=C(N)N)[C@H](Cc2c[nH]c3ccccc23)C(N)=O)NC(=O)[C@@H](Cc2ccccc2)NC(=O)[C@H](Cc2c[nH]cn2)NC1=O,inactive

# Biological target: T2, Melanocortin receptor 3
# Assay: Activity at hMC3R transfected in HEK293 cells assessed as intracellular cAMP accumulation
# Format: functional, cell-based
# In short: (§2)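 HEK293 cells stably carrying the human MC receptor were seeded 48 h ahead at 50 000 cells/well. They were preincubated 1 min at 37 °C in EBSS with IBMX, then exposed to peptide at 10⁻¹⁰ to 10⁻⁵ M for 3 min at 37 °C. Ice-cold Tris/EDTA stopped the reaction, and lysates were boiled 15 min. Total cAMP was measured by competitive binding kit, and EC50 was obtained by nonlinear least-squares fit.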
row,SMILES,Activity
1,CC(=O)N[C@H]1CSSC[C@H](C(=O)N[C@@H](Cc2c[nH]c3ccccc23)C(N)=O)N(CCCCN=C(N)N)C(=O)[C@@H](Cc2ccccc2)NC(=O)[C@H](Cc2c[nH]cn2)NC1=O,inactive
2,CC(=O)N[C@H]1CSSC[C@@H](C(=O)N(CCCCN=C(N)N)[C@H](Cc2c[nH]c3ccccc23)C(N)=O)NC(=O)[C@@H](Cc2ccccc2)NC(=O)[C@H](Cc2c[nH]cn2)NC1=O,inactive

# Biological target: T3, Melanocortin receptor 4
# Assay: Activity at hMC4R transfected in HEK293 cells assessed as intracellular cAMP accumulation
# Format: functional, cell-based
# In short: as §2
SMILES,Activity,EC50
CC(=O)N[C@H]1CSSC[C@H](C(=O)N[C@@H](Cc2c[nH]c3ccccc23)C(N)=O)N(CCCCN=C(N)N)C(=O)[C@@H](Cc2ccccc2)NC(=O)[C@H](Cc2c[nH]cn2)NC1=O,inactive,
CC(=O)N[C@H]1CSSC[C@@H](C(=O)N(CCCCN=C(N)N)[C@@H](Cc2c[nH]c3ccccc23)C(N)=O)NC(=O)[C@@H](Cc2ccccc2)NC(=O)[C@H](Cc2cnc[nH]2)NC1=O,,> 1 µM

# Biological target: T4, Melanocortin receptor 5
# Assay: Activity at hMC5R transfected in HEK293 cells assessed as intracellular cAMP accumulation
# Format: functional, cell-based
# In short: as §2
row,SMILES,Activity
1,CC(=O)N[C@H]1CSSC[C@H](C(=O)N[C@@H](Cc2c[nH]c3ccccc23)C(N)=O)N(CCCCN=C(N)N)C(=O)[C@@H](Cc2ccccc2)NC(=O)[C@H](Cc2c[nH]cn2)NC1=O,inactive
2,CC(=O)N[C@H]1CSSC[C@@H](C(=O)N(CCCCN=C(N)N)[C@H](Cc2c[nH]c3ccccc23)C(N)=O)NC(=O)[C@@H](Cc2ccccc2)NC(=O)[C@H](Cc2c[nH]cn2)NC1=O,inactive

# Biological target: T1, Melanocyte-stimulating hormone receptor
# Assay: Displacement of [125I]NDP-alphaMSH from human MC1 receptor expressed in HEK293 cells relative to MT2
# Format: cell-based
# In short: (§3)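 Binding efficiency was measured in the whole-cell [¹²⁵I]NDP-α-MSH competition assay on receptor-transfected HEK293 cells (30 min, 37 °C). It is expressed as the peptide's maximal percentage specific binding relative to MTII agonist binding, with peptides tested at 10⁻¹⁰ to 10⁻⁵ M.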
# Target sequence in this assay (Q01726 whole entry, looked up): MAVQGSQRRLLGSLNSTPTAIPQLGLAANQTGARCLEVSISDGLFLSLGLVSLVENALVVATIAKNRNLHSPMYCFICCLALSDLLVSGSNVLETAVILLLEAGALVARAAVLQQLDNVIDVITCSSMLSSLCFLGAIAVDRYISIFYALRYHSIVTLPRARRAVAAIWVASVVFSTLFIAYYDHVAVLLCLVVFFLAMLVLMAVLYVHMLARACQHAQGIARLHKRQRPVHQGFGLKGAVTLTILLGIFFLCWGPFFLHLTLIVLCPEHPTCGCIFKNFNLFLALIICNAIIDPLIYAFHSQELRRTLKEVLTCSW
row,SMILES,Activity
1,CC(=O)N[C@H]1CSSC[C@H](C(=O)N[C@@H](Cc2c[nH]c3ccccc23)C(N)=O)N(CCCCN=C(N)N)C(=O)[C@@H](Cc2ccccc2)NC(=O)[C@H](Cc2c[nH]cn2)NC1=O,< 10%
2,CC(=O)N[C@H]1CSSC[C@@H](C(=O)N(CCCCN=C(N)N)[C@H](Cc2c[nH]c3ccccc23)C(N)=O)NC(=O)[C@@H](Cc2ccccc2)NC(=O)[C@H](Cc2c[nH]cn2)NC1=O,0%

# Biological target: T2, Melanocortin receptor 3
# Assay: Displacement of [125I]NDP-alphaMSH from human MC3 receptor expressed in HEK293 cells relative to MT2
# Format: cell-based
# In short: as §3
row,SMILES,Activity
1,CC(=O)N[C@H]1CSSC[C@H](C(=O)N[C@@H](Cc2c[nH]c3ccccc23)C(N)=O)N(CCCCN=C(N)N)C(=O)[C@@H](Cc2ccccc2)NC(=O)[C@H](Cc2c[nH]cn2)NC1=O,0%
2,CC(=O)N[C@H]1CSSC[C@@H](C(=O)N(CCCCN=C(N)N)[C@H](Cc2c[nH]c3ccccc23)C(N)=O)NC(=O)[C@@H](Cc2ccccc2)NC(=O)[C@H](Cc2c[nH]cn2)NC1=O,< 10%

# Biological target: T3, Melanocortin receptor 4
# Assay: Displacement of [125I]NDP-alphaMSH from human MC4 receptor expressed in HEK293 cells relative to MT2
# Format: cell-based
# In short: as §3
row,SMILES,Activity
1,CC(=O)N[C@H]1CSSC[C@H](C(=O)N[C@@H](Cc2c[nH]c3ccccc23)C(N)=O)N(CCCCN=C(N)N)C(=O)[C@@H](Cc2ccccc2)NC(=O)[C@H](Cc2c[nH]cn2)NC1=O,0%
2,CC(=O)N[C@H]1CSSC[C@@H](C(=O)N(CCCCN=C(N)N)[C@H](Cc2c[nH]c3ccccc23)C(N)=O)NC(=O)[C@@H](Cc2ccccc2)NC(=O)[C@H](Cc2c[nH]cn2)NC1=O,50%

# Biological target: T4, Melanocortin receptor 5
# Assay: Displacement of [125I]NDP-alphaMSH from human MC5 receptor expressed in HEK293 cells relative to MT2
# Format: cell-based
# In short: as §3
row,SMILES,Activity
1,CC(=O)N[C@H]1CSSC[C@H](C(=O)N[C@@H](Cc2c[nH]c3ccccc23)C(N)=O)N(CCCCN=C(N)N)C(=O)[C@@H](Cc2ccccc2)NC(=O)[C@H](Cc2c[nH]cn2)NC1=O,0%
2,CC(=O)N[C@H]1CSSC[C@@H](C(=O)N(CCCCN=C(N)N)[C@H](Cc2c[nH]c3ccccc23)C(N)=O)NC(=O)[C@@H](Cc2ccccc2)NC(=O)[C@H](Cc2c[nH]cn2)NC1=O,0%

# Biological target: T1, Melanocyte-stimulating hormone receptor
# Assay: Activity at hMC1R transfected in HEK293 cells assessed as intracellular cAMP accumulation relative to MT2
# Format: functional, cell-based
# Set-up: concentration or dose not given beside the values
# Target sequence in this assay (Q01726 whole entry, looked up): as above
row,SMILES,Activity
1,CC(=O)N[C@H]1CSSC[C@H](C(=O)N[C@@H](Cc2c[nH]c3ccccc23)C(N)=O)N(CCCCN=C(N)N)C(=O)[C@@H](Cc2ccccc2)NC(=O)[C@H](Cc2c[nH]cn2)NC1=O,0%
2,CC(=O)N[C@H]1CSSC[C@@H](C(=O)N(CCCCN=C(N)N)[C@H](Cc2c[nH]c3ccccc23)C(N)=O)NC(=O)[C@@H](Cc2ccccc2)NC(=O)[C@H](Cc2c[nH]cn2)NC1=O,0%

# Biological target: T2, Melanocortin receptor 3
# Assay: Activity at hMC3R transfected in HEK293 cells assessed as intracellular cAMP accumulation relative to MT2
# Format: functional, cell-based
# Set-up: concentration or dose not given beside the values
row,SMILES,Activity
1,CC(=O)N[C@H]1CSSC[C@H](C(=O)N[C@@H](Cc2c[nH]c3ccccc23)C(N)=O)N(CCCCN=C(N)N)C(=O)[C@@H](Cc2ccccc2)NC(=O)[C@H](Cc2c[nH]cn2)NC1=O,0%
2,CC(=O)N[C@H]1CSSC[C@@H](C(=O)N(CCCCN=C(N)N)[C@H](Cc2c[nH]c3ccccc23)C(N)=O)NC(=O)[C@@H](Cc2ccccc2)NC(=O)[C@H](Cc2c[nH]cn2)NC1=O,0%

# Biological target: T3, Melanocortin receptor 4
# Assay: Activity at hMC4R transfected in HEK293 cells assessed as intracellular cAMP accumulation relative to MT2
# Format: functional, cell-based
# Set-up: concentration or dose not given beside the values
row,SMILES,Activity
1,CC(=O)N[C@H]1CSSC[C@H](C(=O)N[C@@H](Cc2c[nH]c3ccccc23)C(N)=O)N(CCCCN=C(N)N)C(=O)[C@@H](Cc2ccccc2)NC(=O)[C@H](Cc2c[nH]cn2)NC1=O,0%
2,CC(=O)N[C@H]1CSSC[C@@H](C(=O)N(CCCCN=C(N)N)[C@H](Cc2c[nH]c3ccccc23)C(N)=O)NC(=O)[C@@H](Cc2ccccc2)NC(=O)[C@H](Cc2c[nH]cn2)NC1=O,19%

# Biological target: T4, Melanocortin receptor 5
# Assay: Activity at hMC5R transfected in HEK293 cells assessed as intracellular cAMP accumulation relative to MT2
# Format: functional, cell-based
row,SMILES,Activity
1,CC(=O)N[C@H]1CSSC[C@H](C(=O)N[C@@H](Cc2c[nH]c3ccccc23)C(N)=O)N(CCCCN=C(N)N)C(=O)[C@@H](Cc2ccccc2)NC(=O)[C@H](Cc2c[nH]cn2)NC1=O,0%
2,CC(=O)N[C@H]1CSSC[C@@H](C(=O)N(CCCCN=C(N)N)[C@H](Cc2c[nH]c3ccccc23)C(N)=O)NC(=O)[C@@H](Cc2ccccc2)NC(=O)[C@H](Cc2c[nH]cn2)NC1=O,0%
